Laboratory results: ChEMBL document CHEMBL4014345, “Development of Selective Clk1 and -4 Inhibitors for Cellular Depletion of Cancer-Relevant Proteins” (J Med Chem, 2017)
Calls of active or inactive are those of the source. The rule behind the calls is not given here.

Tests used:
[1] = target: T1, Dual specificity tyrosine-phosphorylation-regulated kinase 1A (Homo sapiens, UniProt Q13627); assay: Inhibition of N-terminal His6-tagged recombinant human Dyrk1A expressed in Escherichia coli BL21 (DE3) using KKISGRLSPIMTEQ-NH2 as substrate after 15 mins in presence of [gamma-32]-ATP
[2] = target: T2, Dual specificity protein kinase CLK1 (Homo sapiens, UniProt P49759); assay: Inhibition of recombinant human GST-tagged Clk1 expressed in Escherichia coli using RS repeat substrate peptide after 15 mins in presence of [gamma-32]-ATP
Target sequence in this assay (P49759 whole entry): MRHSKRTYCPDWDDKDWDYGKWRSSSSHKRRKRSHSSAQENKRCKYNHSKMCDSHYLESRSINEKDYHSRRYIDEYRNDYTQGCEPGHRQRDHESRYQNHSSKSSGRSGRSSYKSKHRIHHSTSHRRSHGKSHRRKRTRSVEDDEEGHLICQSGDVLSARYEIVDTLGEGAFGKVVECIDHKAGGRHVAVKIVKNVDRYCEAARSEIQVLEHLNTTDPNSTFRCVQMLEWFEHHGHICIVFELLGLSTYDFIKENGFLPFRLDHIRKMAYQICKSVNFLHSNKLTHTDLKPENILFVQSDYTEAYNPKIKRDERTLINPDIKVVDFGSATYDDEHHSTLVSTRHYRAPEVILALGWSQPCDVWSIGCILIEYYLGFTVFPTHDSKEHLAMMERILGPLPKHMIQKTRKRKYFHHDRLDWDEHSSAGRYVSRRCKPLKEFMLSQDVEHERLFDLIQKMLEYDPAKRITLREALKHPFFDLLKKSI

[3] = target: T3, Dual specificity protein kinase CLK1/CLK4 (Homo sapiens, UniProt Q9HAZ1+P49759); assay: Inhibition of CLK1/4 in human T24 cells assessed as down regulation of EGFR expression at 10 uM after 3 days by Western blot analysis relative to control; assay type: cell-based
Outline: (§1)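 T24 or MDA-MB-231 cells were grown in DMEM to 70% confluency. The medium was replaced with compound diluted in DMEM, and cells were kept 3 days. Total protein was immunoblotted with monoclonal antibodies in 3% BSA/PBS against EGFR, p70S6K α, PARP-1, ERK2, HDAC1, CD44, PCNA and GRP94.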

[4] = target: T2, Dual specificity protein kinase CLK1; assay: Inhibition of recombinant human GST-tagged Clk1 expressed in Escherichia coli at 100 nM using RS repeat substrate peptide after 15 mins in presence of [gamma-32]-ATP
Target sequence in this assay (P49759 whole entry, looked up): as the sequence (P49759 whole entry) above

[5] = target: T4, Dual specificity tyrosine-phosphorylation-regulated kinase 1B (Homo sapiens, UniProt Q9Y463); assay: Inhibition of full length recombinant GST-tagged human DYRK1B expressed in baculovirus using KKISGRLSPIMTEQ-NH2 as substrate after 15 mins
Target sequence in this assay (Q9Y463 whole entry): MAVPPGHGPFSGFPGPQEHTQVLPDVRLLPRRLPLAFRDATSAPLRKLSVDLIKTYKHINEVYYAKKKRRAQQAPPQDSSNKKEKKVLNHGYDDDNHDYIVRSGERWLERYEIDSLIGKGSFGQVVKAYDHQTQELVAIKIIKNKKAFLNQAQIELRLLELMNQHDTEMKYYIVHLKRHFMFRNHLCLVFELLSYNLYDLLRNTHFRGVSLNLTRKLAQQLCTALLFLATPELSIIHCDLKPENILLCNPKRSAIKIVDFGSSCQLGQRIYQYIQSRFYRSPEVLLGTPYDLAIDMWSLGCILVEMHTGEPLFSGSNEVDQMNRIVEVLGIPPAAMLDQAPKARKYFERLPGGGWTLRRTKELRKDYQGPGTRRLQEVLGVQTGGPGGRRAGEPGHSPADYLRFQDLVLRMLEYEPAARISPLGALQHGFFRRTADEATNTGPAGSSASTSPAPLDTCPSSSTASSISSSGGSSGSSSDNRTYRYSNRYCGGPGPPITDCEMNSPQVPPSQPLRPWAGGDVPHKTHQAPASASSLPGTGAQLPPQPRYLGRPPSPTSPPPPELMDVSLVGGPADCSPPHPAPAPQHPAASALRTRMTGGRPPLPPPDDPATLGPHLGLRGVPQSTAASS

[6] = target: T1, Dual specificity tyrosine-phosphorylation-regulated kinase 1A; assay: Inhibition of N-terminal His6-tagged recombinant human Dyrk1A expressed in Escherichia coli BL21 (DE3) using KKISGRLSPIMTEQ-NH2 as substrate at 1 uM after 15 mins in presence of [gamma-32]-ATP; settings: 0.25 h
[7] = target: T4, Dual specificity tyrosine-phosphorylation-regulated kinase 1B; assay: Inhibition of full length recombinant GST-tagged human DYRK1B expressed in baculovirus using KKISGRLSPIMTEQ-NH2 as substrate at 1 uM after 15 mins
Target sequence in this assay (Q9Y463 whole entry, looked up): as the sequence (Q9Y463 whole entry) above

[8] = target: Dual specificity protein kinase CLK4 (Mus musculus, UniProt O35493); assay: Inhibition of recombinant GST-tagged mouse CLK4 using GRSRSRSRSRSR as substrate after 30 mins in presence of [gamma-32P]-ATP by scintillation counting method
Dual specificity protein kinase CLK4, sequence (O35493 whole entry): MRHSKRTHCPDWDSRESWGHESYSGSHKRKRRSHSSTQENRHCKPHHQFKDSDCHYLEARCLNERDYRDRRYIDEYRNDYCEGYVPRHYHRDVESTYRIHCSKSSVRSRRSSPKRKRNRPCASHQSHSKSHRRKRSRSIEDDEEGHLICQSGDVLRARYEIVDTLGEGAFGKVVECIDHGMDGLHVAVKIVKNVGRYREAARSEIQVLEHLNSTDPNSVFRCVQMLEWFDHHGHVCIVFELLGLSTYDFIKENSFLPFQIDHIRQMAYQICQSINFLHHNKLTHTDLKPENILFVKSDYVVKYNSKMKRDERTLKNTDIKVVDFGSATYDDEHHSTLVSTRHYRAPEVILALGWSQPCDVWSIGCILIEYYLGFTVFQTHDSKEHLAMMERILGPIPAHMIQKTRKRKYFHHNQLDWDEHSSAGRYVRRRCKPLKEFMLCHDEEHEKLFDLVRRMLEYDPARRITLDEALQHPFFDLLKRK

[9] = target: SRSF protein kinase 1 (Homo sapiens) (UniProt Q96SB4); assay: Inhibition of SRPK1 (unknown origin) at 1 uM
SRSF protein kinase 1 (Homo sapiens), sequence (Q96SB4 whole entry): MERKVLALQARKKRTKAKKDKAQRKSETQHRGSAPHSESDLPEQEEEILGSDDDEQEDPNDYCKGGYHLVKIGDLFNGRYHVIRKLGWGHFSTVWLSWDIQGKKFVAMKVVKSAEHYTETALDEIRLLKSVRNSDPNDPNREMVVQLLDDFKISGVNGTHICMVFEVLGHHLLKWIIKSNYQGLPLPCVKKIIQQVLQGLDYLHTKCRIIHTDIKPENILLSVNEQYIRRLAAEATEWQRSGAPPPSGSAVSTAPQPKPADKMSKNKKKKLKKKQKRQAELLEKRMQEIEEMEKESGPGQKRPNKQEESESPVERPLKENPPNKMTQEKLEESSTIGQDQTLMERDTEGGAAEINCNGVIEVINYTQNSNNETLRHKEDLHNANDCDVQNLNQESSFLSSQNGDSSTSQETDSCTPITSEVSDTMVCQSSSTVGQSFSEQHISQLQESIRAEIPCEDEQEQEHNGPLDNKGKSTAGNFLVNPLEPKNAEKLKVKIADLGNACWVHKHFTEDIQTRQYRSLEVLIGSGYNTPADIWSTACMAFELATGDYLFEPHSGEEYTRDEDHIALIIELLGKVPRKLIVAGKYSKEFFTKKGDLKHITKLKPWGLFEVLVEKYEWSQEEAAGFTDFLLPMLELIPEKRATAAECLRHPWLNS
Outline: (§2)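 Tested in a commercial kinase profiling panel at an ATP concentration of 100 μM. Data are the mean of duplicates that differed by less than 7%.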

[10] = target: Myosin light chain kinase 2, skeletal/cardiac muscle (Homo sapiens) (UniProt Q9H1R3); assay: Inhibition of MLCK2 (unknown origin) at 1 uM after 15 mins; outline: as §2
Myosin light chain kinase 2, skeletal/cardiac muscle (Homo sapiens), sequence (Q9H1R3 whole entry): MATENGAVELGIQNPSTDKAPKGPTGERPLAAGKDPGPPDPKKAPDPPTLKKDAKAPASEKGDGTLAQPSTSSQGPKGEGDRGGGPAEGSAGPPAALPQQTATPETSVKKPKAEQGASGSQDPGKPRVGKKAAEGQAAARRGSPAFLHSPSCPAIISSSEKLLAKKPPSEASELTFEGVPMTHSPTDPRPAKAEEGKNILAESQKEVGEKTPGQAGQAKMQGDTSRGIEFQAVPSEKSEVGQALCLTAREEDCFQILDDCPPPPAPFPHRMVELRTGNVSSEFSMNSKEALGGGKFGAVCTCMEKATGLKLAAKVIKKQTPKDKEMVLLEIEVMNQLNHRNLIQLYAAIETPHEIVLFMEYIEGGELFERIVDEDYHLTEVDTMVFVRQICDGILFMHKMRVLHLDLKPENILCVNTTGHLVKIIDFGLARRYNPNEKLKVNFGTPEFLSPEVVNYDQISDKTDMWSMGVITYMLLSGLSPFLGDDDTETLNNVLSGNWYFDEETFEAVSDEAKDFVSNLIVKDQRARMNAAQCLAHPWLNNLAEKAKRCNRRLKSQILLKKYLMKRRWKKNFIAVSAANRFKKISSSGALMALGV

[11] = target: Dual specificity tyrosine-phosphorylation-regulated kinase 4 (Homo sapiens) (UniProt Q9NR20); assay: Inhibition of DYRK4 (unknown origin) using KKISGRLSPIMTEQ-NH2 as substrate at 1 uM after 15 mins in presence of [gamma-32P]-ATP
Dual specificity tyrosine-phosphorylation-regulated kinase 4 (Homo sapiens), sequence (Q9NR20 whole entry): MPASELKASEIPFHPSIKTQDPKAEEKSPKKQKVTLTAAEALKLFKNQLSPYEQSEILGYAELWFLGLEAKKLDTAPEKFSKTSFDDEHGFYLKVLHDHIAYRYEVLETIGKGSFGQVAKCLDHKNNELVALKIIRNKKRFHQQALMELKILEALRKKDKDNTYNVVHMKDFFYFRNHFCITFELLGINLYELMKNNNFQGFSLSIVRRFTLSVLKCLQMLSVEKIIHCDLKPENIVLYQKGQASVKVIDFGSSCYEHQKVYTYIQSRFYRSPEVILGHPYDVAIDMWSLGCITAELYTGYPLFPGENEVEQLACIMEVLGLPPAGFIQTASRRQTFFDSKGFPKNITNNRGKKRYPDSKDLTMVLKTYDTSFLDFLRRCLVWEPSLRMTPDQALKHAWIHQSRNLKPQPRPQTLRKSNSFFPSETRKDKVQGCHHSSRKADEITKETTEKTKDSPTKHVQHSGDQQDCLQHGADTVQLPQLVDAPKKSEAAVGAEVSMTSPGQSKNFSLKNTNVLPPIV

T-24 [12] = assay: Cytotoxicity against human T24 cells assessed as growth inhibition after 5 days by MTT assay; assay type: functional; settings: T-24, 120 h
Outline: (§3)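 They were seeded at 5000 cells per well onto compound or DMSO (0.2% final). Plates were kept 5 days at 37 °C in 5% CO2 with no medium change, then read by MTT.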

MDA-MB-231 [13] = assay: Cytotoxicity against human MDA-MB-231 cells assessed as growth inhibition after 5 days by MTT assay; assay type: functional; settings: MDA-MB-231, 120 h; outline: as §3
HepG2 = assay: Cytotoxicity against human HepG2 cells assessed as growth inhibition after 5 days by MTT assay; assay type: functional; settings: HepG2, 120 h; outline: as §3
T47D = assay: Cytotoxicity against human T47D cells assessed as growth inhibition after 5 days by MTT assay; assay type: functional; settings: 120 h; outline: as §3
[14] = target: T3, Dual specificity protein kinase CLK1/CLK4; assay: Inhibition of CLK1/4 in human T24 cells assessed as down regulation of EGFR expression after 3 days by Western blot analysis; assay type: cell-based; outline: as §1
[15] = target: T3, Dual specificity protein kinase CLK1/CLK4; assay: Inhibition of CLK1/4 in human T24 cells assessed as down regulation of HDAC1 expression after 3 days by Western blot analysis; assay type: cell-based; outline: as §1
[16] = target: T3, Dual specificity protein kinase CLK1/CLK4; assay: Inhibition of CLK1/4 in human MDA-MB-231 cells assessed as down regulation of S6 kinase expression after 3 days by Western blot analysis; assay type: cell-based; outline: as §1
[17] = target: T3, Dual specificity protein kinase CLK1/CLK4; assay: Inhibition of CLK1/4 in human T24 cells assessed as down regulation of EGFR expression at 1.25 uM after 3 days by Western blot analysis relative to control; assay type: cell-based; outline: as §1
[18] = target: T3, Dual specificity protein kinase CLK1/CLK4; assay: Inhibition of CLK1/4 in human T24 cells assessed as down regulation of HDAC1 expression at 5 uM after 3 days by Western blot analysis relative to control; assay type: cell-based; outline: as §1
[19] = target: T3, Dual specificity protein kinase CLK1/CLK4; assay: Inhibition of CLK1/4 in human MDA-MB-231 cells assessed as down regulation of EGFR expression at 10 uM after 3 days by Western blot analysis relative to control; assay type: cell-based; outline: as §1
[20] = target: T3, Dual specificity protein kinase CLK1/CLK4; assay: Inhibition of CLK1/4 in human MDA-MB-231 cells assessed as down regulation of EGFR expression at 2.5 uM after 3 days by Western blot analysis relative to control; assay type: cell-based; outline: as §1
[21] = target: T3, Dual specificity protein kinase CLK1/CLK4; assay: Inhibition of CLK1/4 in human MDA-MB-231 cells assessed as down regulation of S6 kinase expression at 20 uM after 3 days by Western blot analysis relative to control; assay type: cell-based; outline: as §1
[22] = target: T3, Dual specificity protein kinase CLK1/CLK4; assay: Inhibition of CLK1/4 in human HepG2 cells assessed as down regulation of HDAC1 expression at 20 uM after 3 days by Western blot analysis relative to control; assay type: cell-based
Outline: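 HepG2 cells were grown in DMEM to 70% confluency, then the medium was replaced with compound diluted in DMEM. After 3 days, total protein was immunoblotted with monoclonal antibodies including HDAC1 and p70S6K.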

T-24 [23] = assay: Down regulation of PARP1 expression in human T24 cells at 1.25 to 10 uM after 3 days by Western blot analysis; assay type: functional, cell-based; outline: as §1
T-24 [24] = assay: Down regulation of ERK2 expression in human T24 cells at 1.25 to 10 uM after 3 days by Western blot analysis; assay type: functional, cell-based; outline: as §1
T-24 [25] = assay: Down regulation of PCNA expression in human T24 cells at 1.25 to 10 uM after 3 days by Western blot analysis; assay type: functional, cell-based; outline: as §1
T-24 [26] = assay: Down regulation of GRP94 expression in human T24 cells at 1.25 to 10 uM after 3 days by Western blot analysis; assay type: functional, cell-based; outline: as §1
MDA-MB-231 [27] = assay: Down regulation of PARP1 expression in human MDA-MB-231 cells at 2.5 to 20 uM after 3 days by Western blot analysis; assay type: functional, cell-based; outline: as §1
MDA-MB-231 [28] = assay: Down regulation of ERK2 expression in human MDA-MB-231 cells at 2.5 to 20 uM after 3 days by Western blot analysis; assay type: functional, cell-based; outline: as §1
MDA-MB-231 [29] = assay: Down regulation of CD44 expression in human MDA-MB-231 cells at 2.5 to 20 uM after 3 days by Western blot analysis; assay type: functional, cell-based; outline: as §1
MDA-MB-231 [30] = assay: Down regulation of PCNA expression in human MDA-MB-231 cells at 2.5 to 20 uM after 3 days by Western blot analysis; assay type: functional, cell-based; outline: as §1

Compound: COc1ccc2sc(C(=O)N(C)Cc3cccc(F)c3)cc2c1
- IC50 [1]: 340 nM
- IC50 [2]: 6.9 to 7 nM
- inhibition [3]: 59.7%
- inhibition [4]: 80%
- IC50 [5]: 206 nM
- inhibition at 1 µM [6]: 72%
- inhibition [7]: 77%
- IC50 [8]: 2.3 nM
- inhibition [9]: 2%
- inhibition [10]: inactive
- inhibition [11]: inactive
- GI50 (T-24 [12]): 600 nM
- GI50 (MDA-MB-231 [13]): 9600 nM
- GI50 (HepG2): 2800 nM
- GI50 (T47D): 15300 nM
- IC50 [14]: 2200 nM
- inhibition [14]: Dose-dependent effect
- IC50 [15]: 9500 nM
- inhibition [15]: Dose-dependent effect
- IC50 [16]: > 20000 nM
- inhibition [17]: 48.3%
- inhibition [18]: 47.6%
- inhibition [19]: 54.1%
- inhibition [20]: 47.5%
- inhibition [21]: 41.4%
- inhibition [22]: 44%
- Activity (T-24 [23]): inactive
- Activity (T-24 [24]): inactive
- Activity (T-24 [25]): inactive
- Activity (T-24 [26]): inactive
- Activity (MDA-MB-231 [27]): inactive
- Activity (MDA-MB-231 [28]): inactive
- Activity (MDA-MB-231 [29]): inactive
- Activity (MDA-MB-231 [30]): inactive
